# Laboratory results: ChEMBL document CHEMBL1122411 (J Med Chem, 1983)
# Legend:
# [1] = molecular target: T1, Dihydrofolate reductase (Mus musculus) (UniProt P00375); experiment: Binding affinity to Dihydrofolate reductase of L1210/R71 using spectrophotometric assay
# T1 sequence (whole entry): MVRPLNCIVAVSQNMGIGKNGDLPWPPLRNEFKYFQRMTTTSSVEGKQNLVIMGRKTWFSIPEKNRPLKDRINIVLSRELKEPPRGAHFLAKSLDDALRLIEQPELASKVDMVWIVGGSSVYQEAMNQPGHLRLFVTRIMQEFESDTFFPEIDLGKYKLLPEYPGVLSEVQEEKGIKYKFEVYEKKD
# In short: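 The enzyme was isolated from MTX-resistant L1210/R71 cultured cells and purified on MTX-agarose. The assay measured ΔA340 at 22 °C in 0.1 M Tris, pH 7.0, with 62 nM enzyme. Enzyme was preincubated 2 min with inhibitor and NADPH, and dihydrofolate was then added to start the reaction. ID₅₀ determined.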
# L1210 = experiment: Cytotoxicity against L1210 cells; format: functional; conditions: Mus musculus, read-out: ID50 (the source's name)
# Mus musculus [2] = experiment: Weight change on day 7 in L1210 Lymphoid Leukemia in mice at a dose of 10 mg/kg/day (qd x9); format: functional
# In short: (§1)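 Male B6D2F₁J mice (20–25 g) bearing ip L1210 ascites (10⁵ cells, day 0) were used, 5 per group. Drug was given ip in water at pH 7.5–8.0 from day 1 on q2d×5, qd×9 or b.i.d.×10 schedules. Animals were weighed after 7 days and percent weight change recorded.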
# Mus musculus [3] = species on record: Mus musculus; experiment: Percentage increase in life span after 12-15 days; format: functional
# In short: (§2)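 Male B6D2F1J mice (20–25 g), randomized after i.p. inoculation with 10^5 L1210 ascitic leukemia cells on day 0. Drug in water, pH 7.5–8.0, given i.p. on a q2d×5, qd×9 (from day 1) or b.i.d.×10 schedule; 5 mice per group. %ILS = [(T/C) − 1]100 from median survival days of treated versus control mice. Range is survival days.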
# Mus musculus [4] = experiment: Toxicity in mice after 17-18 days at a dose of 30 mg/kg/day; value is 17/9; format: functional
# Mus musculus [5] = species on record: Mus musculus; experiment: Percentage increase in life span after 13-20 days; format: functional; in short: as §2
# Mus musculus [6] = experiment: Weight change on day 7 in L1210 Lymphoid Leukemia in mice at a dose of 20 mg/kg/day (qdx9); format: functional; in short: as §1
# Mus musculus [7] = species on record: Mus musculus; experiment: Percentage increase in life span after 17-18 days; format: functional; in short: as §2
# Mus musculus [8] = experiment: Toxicity in mice after 15-17 days at a dose of 20 mg/kg/day; value is 16/9; format: functional
# Mus musculus [9] = species on record: Mus musculus; experiment: Percentage increase in life span after 15-17 days; format: functional
# In short: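 Male B6D2F1J mice (20–25 g) were inoculated i.p. with 10⁵ L1210 ascitic leukemia cells on day 0 and randomized into groups of 5. Drug in water at pH 7.5–8.0 was given i.p. from day 1 on qd×9, q2d×5 or b.i.d.×10 schedules. Weight change was recorded at day 7. %ILS = [(T/C) − 1]100, using median survival days; ≥25% counts as significant.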
# Mus musculus [10] = experiment: Toxicity in mice after 13-20 days at a dose of 40 mg/kg/day; value is 19/9; format: functional
# Mus musculus [11] = experiment: Toxicity in mice after 12-15 days at a dose of 10 mg/kg/day; value is 13/9; format: functional
# Mus musculus [12] = experiment: Weight change on day 7 in L1210 Lymphoid Leukemia in mice at a dose of 40 mg/kg/day (qdx9); format: functional
# In short: (§3)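 Male B6D2F1J mice (20–25 g) were inoculated i.p. with 10⁵ L1210 ascites cells on day 0 and randomized into groups of 5. Drug in water at pH 7.5–8.0 was given i.p. daily for 9 days (qd×9) from day 1. Animals were weighed after 7 days, and the % body-weight change was recorded under a standard NCI protocol.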
# Mus musculus [13] = experiment: Weight change on day 7 in L1210 Lymphoid Leukemia in mice at a dose of 30 mg/kg/day (qdx9); format: functional; in short: as §1
# Mus musculus [14] = species on record: Mus musculus; experiment: Percentage increase in life span after 10-24 days; format: functional; in short: as §2
# [15] = molecular target: T1, Dihydrofolate reductase (Mus musculus); experiment: Binding affinity to Dihydrofolate reductase of L1210 cell line using [H]MTX as radioligand; format: cell-based
# In short: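 Competitive [³H]MTX binding to dihydrofolate reductase from L1210 leukemia. Ascites cells from tumor-bearing mice were washed and lysed before use. The assay ran at 37 °C in 0.1 M potassium phosphate, pH 6.8. ID₅₀ was read as inhibition of radioligand binding, with MTX included in each experiment.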
# Mus musculus [16] = experiment: Weight change on day 7 in L1210 Lymphoid Leukemia in mice at a dose of 8 mg/kg/day (1dx9); format: functional; in short: as §3
# Mus musculus [17] = species on record: Mus musculus; experiment: Percentage increase in life span after 10-23 days; format: functional; in short: as §2
# Mus musculus [18] = experiment: Toxicity in mice after 10-24 days at a dose of 20 mg/kg/day; value is 18/9; format: functional
# Mus musculus [19] = experiment: Weight change on day 7 in L1210 Lymphoid Leukemia in mice at a dose of 2 mg/kg/day (1dx9); format: functional; in short: as §1
# Mus musculus [20] = experiment: Weight change on day 7 in L1210 Lymphoid Leukemia in mice at a dose of 4 mg/kg/day (1dx9); format: functional; in short: as §1
# Mus musculus [21] = species on record: Mus musculus; experiment: Percentage increase in life span after 14-22 days; format: functional; in short: as §2
# Mus musculus [22] = experiment: Weight change on day 7 in L1210 Lymphoid Leukemia in mice at a dose of 20 mg/kg/day (qdx5); format: functional; conditions: in the assay text read “q2dx5” for “qdx5”; in short: as §1
# Mus musculus [23] = experiment: Toxicity in mice after 10-23 days at a dose of 40 mg/kg/day; value is 21/9; format: functional
# Mus musculus [24] = experiment: Toxicity in mice after 11-16 days at a dose of 2 mg/kg/day; value is 12/8.5; format: functional
# [25] = system: Carboxypeptidase G1 (Pseudomonas); experiment: Tested for substrate activity of compound for Carboxypeptidase G1
# [26] = molecular target: Dihydrofolate reductase (Lactobacillus casei) (UniProt P00381); conditions: Lacticaseibacillus casei
# Sequence of Dihydrofolate reductase (Lactobacillus casei) (P00381 whole entry): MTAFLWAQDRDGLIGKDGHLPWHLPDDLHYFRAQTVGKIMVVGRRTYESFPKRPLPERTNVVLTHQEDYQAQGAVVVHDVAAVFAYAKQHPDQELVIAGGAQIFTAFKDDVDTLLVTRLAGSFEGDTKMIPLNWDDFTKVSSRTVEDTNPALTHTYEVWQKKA
# Mus musculus [27] = species on record: Mus musculus; experiment: Percentage increase in life span after 10-22 days; format: functional; in short: as §2
# Mus musculus [28] = species on record: Mus musculus; experiment: Percentage increase in life span after 11-16 days; format: functional; in short: as §2
# Mus musculus [29] = experiment: Toxicity in mice after 12-20 days at a dose of 4 mg/kg/day; value is 13/8.5; format: functional
# Mus musculus [30] = experiment: Toxicity in mice after 14-22 days at a dose of 8 mg/kg/day; value is 14/8.5; format: functional
# [31] = Tested for substrate activity of compound for Carboxypeptidase G1; parameters: species or system Mus musculus
# In short: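 Cleavage by carboxypeptidase G₁ was followed as the A320 change on release of the pteroate. Conditions were 37 °C in 0.05 M potassium phosphate, pH 6.7, with 100 μM ZnSO₄. Enzyme was diluted in 1% BSA to give ΔA320 of 0.02–0.2/min. Km and Vmax came from Lineweaver-Burk plots. Ki came from competitive runs varying analogue against fixed MTX, or vice versa.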
# Mus musculus [32] = experiment: Toxicity in mice after 10-22 days at a dose of 40 mg/kg/day; value is 15/9; format: functional
# Mus musculus [33] = species on record: Mus musculus; experiment: Percentage increase in life span after 13-18 days; format: functional; in short: as §2
# Mus musculus [34] = species on record: Mus musculus; experiment: Percentage increase in life span after 12-20 days; format: functional; in short: as §2
# [35] = molecular target: T1, Dihydrofolate reductase (Mus musculus)
# Mus musculus [36] = experiment: Toxicity in mice after 13-18 days at a dose of 20 mg/kg/day; value is 13/9; format: functional
# [37] = molecular target: Dihydrofolate reductase (Lactobacillus casei) (UniProt P00381); conditions: Lacticaseibacillus casei; remark: listed apart in the source
smiles,measurement,setting,value
CN(Cc1cnc2nc(N)nc(N)c2n1)c1ccc(C(=O)NC(CCCCCC(=O)O)C(=O)O)cc1 (stereo not drawn),ID50,[1],35 nM
same,IC50,L1210,6.3 nM
same,Weight change,Mus musculus [2],11%
same,ILS,Mus musculus [3],44%
same,T/C,Mus musculus [4],17
same,ILS,Mus musculus [5],111%
same,Weight change,Mus musculus [6],7%
same,ILS,Mus musculus [7],89%
same,T/C,Mus musculus [8],16
same,ILS,Mus musculus [9],78%
same,T/C,Mus musculus [10],19
same,T/C,Mus musculus [11],13
same,Weight change,Mus musculus [12],6%
same,Weight change,Mus musculus [13],9%
CN(Cc1cnc2nc(N)nc(N)c2n1)c1ccc(C(=O)NC(CCCCC(=O)O)C(=O)O)cc1 (stereo not drawn),ILS,Mus musculus [14],100%
same,ID50,[15],2.8 nM
same,ID50,[1],39 nM
same,Weight change,Mus musculus [16],4%
same,IC50,L1210,10 nM
same,ILS,Mus musculus [17],133%
same,T/C,Mus musculus [18],18
same,Weight change,Mus musculus [19],10%
same,Weight change,Mus musculus [6],-2%
same,Weight change,Mus musculus [20],4%
same,ILS,Mus musculus [21],65%
same,Weight change,Mus musculus [22],6%
same,T/C,Mus musculus [23],21
same,T/C,Mus musculus [24],12
same,Km,[25],481 µM
same,Vmax,[25],0.44 min⁻¹
same,ID50,[26],18 nM
same,ILS,Mus musculus [27],67%
same,ILS,Mus musculus [28],41%
same,Weight change,Mus musculus [12],-4%
same,T/C,Mus musculus [29],13
same,T/C,Mus musculus [30],14
same,Ki,[31],22000 nM
same,T/C,Mus musculus [32],15
same,ILS,Mus musculus [33],44%
same,ILS,Mus musculus [34],52%
same,ID50,[35],6.9 nM
same,T/C,Mus musculus [36],13
same,ID50,[37],6.3 nM
